Data set [1] has as its target T1, Heat shock protein HSP 90-alpha (Homo sapiens, UniProt P07900). Description: Binding affinity to recombinant human HSP90 alpha by Surface plasmon resonance analysis.
In data set [2] the test system is HeLa. The experiment in a line: Antiproliferative activity against human HeLa cells after 48 hrs by MTT assay. The format is functional, cell-based. An outline of the steps: (§1)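 Cells grown in DMEM (HeLa) or RPMI 1640 (Jurkat) with 10% FBS at 37 °C and 5% CO2. Seeded at 1 × 10^4 cells/well the day before, then exposed 48 h to 10−150 μM compound (final DMSO ≤0.15% v/v), with vehicle and etoposide controls. MTT read at 550 nm; IC50 from dose–response curves versus controls; mean ± SD, ≥3 experiments in duplicate.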
A general note: Tetrazolium dyes change colour on reduction, which living cells bring about.

Another data set concerns Jurkat. The experiment in a line: Antiproliferative activity against human Jurkat cells after 48 hrs by MTT assay. The format is functional, cell-based. An outline of the steps:
as §1

The subject of another data set is PBMC. The experiment in a line: Cytotoxicity against human PBMC up to 100 uM after 48 hrs by trypan blue exclusion assay. It is filed as cell-based.
The test system of data set [3] is HeLa. Description: Cell cycle arrest in human HeLa cells assessed as accumulation at G2/M phase at 10 to 20 uM after 48 hrs by propidium iodide staining based flow cytometry. It is filed as functional. An outline of the steps: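 HeLa cells in DMEM with 10% FBS at 37 °C, 5% CO2, exposed to 10 or 20 μM for 48 h, DMSO vehicle (final ≤0.15%). Permeabilized cells stained with propidium iodide and analyzed by flow cytometry, 5000 events per sample. Percentages in hypodiploid, G0/G1, S and G2/M are given minus control values. Mean ± SD of three experiments run in duplicate.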
(Flow cytometry measures light scatter and fluorescence of single cells or particles in a stream.)

Data set [4] concerns the target T1, Heat shock protein HSP 90-alpha. Description: Inhibition of HSP90 alpha in human HeLa cells assessed as effect on CDC2/p34 phosphorylation at Thr161 residue at 10 uM after 48 hrs by Western blot analysis relative to GAPDH (reference value: 1). It is filed as cell-based. In general terms: Immunoblotting shows a protein as a band on a membrane.
The target is the same in data set [5]. The experiment in a line: Inhibition of HSP90 alpha in human HeLa cells assessed as effect on CDC2/p34 phosphorylation at Thr161 residue at 20 uM after 48 hrs by Western blot analysis relative to GAPDH (reference value: 1). It is filed as cell-based.
The subject of data set [6] is HeLa. Description: Effect on total Cdc2 expression in human HeLa cells at 10 uM after 48 hrs by Western blot analysis relative to GAPDH (reference value: 1). The format is ADME, cell-based.
The test system of data set [7] is HeLa. The experiment in a line: Effect on total Cdc2 expression in human HeLa cells at 20 uM after 48 hrs by Western blot analysis relative to GAPDH (reference value: 1). The format is ADME, cell-based.
The target in data set [8] is T1, Heat shock protein HSP 90-alpha. Description: Inhibition of HSP90 alpha in human HeLa cells assessed as effect on HSP90 expression at 10 uM after 48 hrs by Western blot analysis relative to alpha-tubulin (reference value: 1). It is filed as cell-based.
Data set [9] shares this target. Description: Inhibition of HSP90 alpha in human HeLa cells assessed as effect on HSP90 expression at 20 uM after 48 hrs by Western blot analysis relative to alpha-tubulin (reference value: 1). It is filed as cell-based.
For data set [10] the target is unchanged. The experiment in a line: Inhibition of HSP90 alpha in human HeLa cells assessed as effect on HSP70 expression at 10 uM after 48 hrs by Western blot analysis relative to alpha-tubulin (reference value: 1). It is filed as cell-based.
Data set [11] shares this target. The experiment in a line: Inhibition of HSP90 alpha in human HeLa cells assessed as effect on HSP70 expression at 20 uM after 48 hrs by Western blot analysis relative to alpha-tubulin (reference value: 1). The format is cell-based.
Data set [12] has the same target. The experiment in a line: Inhibition of HSP90 alpha in human HeLa cells assessed as effect on EGFR expression at 10 uM after 48 hrs by Western blot analysis relative to GAPDH (reference value: 1). It is filed as cell-based.
Data set [13] shares this target. The experiment in a line: Inhibition of HSP90 alpha in human HeLa cells assessed as effect on EGFR expression at 20 uM after 48 hrs by Western blot analysis relative to GAPDH (reference value: 1). The format is cell-based.
For data set [14] the target is unchanged. Description: Inhibition of HSP90 alpha in human HeLa cells assessed as effect on AKT phosphorylation at 10 uM after 48 hrs by Western blot analysis relative to GAPDH (reference value: 1). The format is cell-based.
In data set [15] the test system is HeLa. The experiment in a line: Effect on total AKT expression in human HeLa cells at 10 uM after 48 hrs by Western blot analysis relative to GAPDH (reference value: 1). The format is ADME, cell-based.
In data set [16] the test system is HeLa. The experiment in a line: Effect on total AKT expression in human HeLa cells at 20 uM after 48 hrs by Western blot analysis relative to GAPDH (reference value: 1). It is filed as ADME, cell-based.
The target of data set [17] is T1, Heat shock protein HSP 90-alpha. The experiment in a line: Inhibition of HSP90 alpha in human HeLa cells assessed as effect on Cyclin A expression at 10 uM after 48 hrs by Western blot analysis relative to GAPDH (reference value: 1). The format is cell-based.
The target is the same in data set [18]. Description: Inhibition of HSP90 alpha in human HeLa cells assessed as effect on Cyclin A expression at 20 uM after 48 hrs by Western blot analysis relative to GAPDH (reference value: 1). It is filed as cell-based.
Data set [19] shares this target. Description: Inhibition of HSP90 alpha in human HeLa cells assessed as effect on ERK1 phosphorylation at 10 uM after 48 hrs by Western blot analysis relative to GAPDH (reference value: 1). The format is cell-based.
Data set [20] has the same target. Description: Inhibition of HSP90 alpha in human HeLa cells assessed as effect on ERK1 phosphorylation at 20 uM after 48 hrs by Western blot analysis relative to GAPDH (reference value: 1). The format is cell-based.
Data set [21] concerns HeLa. Description: Effect on total ERK1 expression in human HeLa cells at 10 uM after 48 hrs by Western blot analysis relative to GAPDH (reference value: 1). It is filed as ADME, cell-based.
Data set [22] concerns HeLa. Description: Effect on total ERK1 expression in human HeLa cells at 20 uM after 48 hrs by Western blot analysis relative to GAPDH (reference value: 1). It is filed as ADME, cell-based.

Activity calls are given as the source filed them. No cut-off for these calls is given here.

A word on the Kd: it is a measure of binding affinity in units of concentration. What is called IC50 is the point on the concentration scale where inhibition reaches its midpoint.

As for `CC1=C2C[C@]3(C)C(=O)C[C@@H](C(C)C)[C@H]3C/C=C(/C)[C@@H]2CC1=O` [HYPOESTENONE], the Kd in [1] (read-out: Kd) is 1 µM. The IC50 in the data set on HeLa [2] and in the data set with Jurkat was above 20 µM in each case.
Consider `CC(=O)O[C@H]1C[C@@](O)(C(C)C)[C@H]2C/C=C(/C)[C@@H]3CC(=O)C(C)=C3C[C@]12C`, for which the Kd result in data set [1] is listed as “Not Active”. The half-inhibitory concentration (IC50) with HeLa [2] and in the data set with Jurkat was above 20 µM throughout.
For `CC1=C2C[C@]3(C)C(=O)C[C@@H](C(C)(C)O)[C@H]3C/C=C(/C)[C@@H]2CC1=O`, the Kd in [1] (read-out: Kd) worked out at 0.0153 µM. Also, the 50% inhibitory concentration (IC50) in the data set on HeLa [2] and in the data set with Jurkat was above 20 µM throughout. Further, in the data set on PBMC, the Activity result was “Non-Toxic”. For the same compound, the result in the data set with HeLa [3] was Active. Further, the fold change (FC) worked out at 0.2 in data set [4]; 0.1 in data set [5]; 1.8 in the data set with HeLa [6]; 1.5 in the data set with HeLa [7]; 1.4 in data set [8]; 1.3 in data set [9]. Also, the fold change (FC) was determined as 1 in data set [10]; 0.8 in data set [11]; 1.3 in data set [12]; 1.4 in data set [13]; 0.3 in data set [14]; 1 in the data set on HeLa [15]. Further, the “fold change (FC)” value with HeLa [16] was 1; in [17], 1; in data set [18], 1.2; in data set [19], 0.5; in data set [20] it was 0.3; with HeLa [21] it was 1.2. In the data set with HeLa [22], the “fold change (FC)” value amounted to 1.2.
With `C/C1=C/C[C@@H]2[C@H](C(C)C)CC(=O)[C@@]2(C)/C=C2/C(C)CCC12` (stereo partly specified), in data set [1] (read-out: Kd), the Kd came out at 0.0205 µM. The IC50 with HeLa [2] and in the data set with Jurkat was above 20 µM in each case.
In the case of `CC(C)[C@@H]1CC(=O)[C@@]2(C)/C=C3\C(CC[C@@]3(C)O)[C@]3(C)O[C@@H]3CC12` (stereo partly specified), the Kd in data set [1] (read-out: Kd) is 0.045 µM. Also, the IC50 in the data set on HeLa [2] and with Jurkat was above 20 µM each time.
With `CC1=C2C[C@]3(C)C(=O)C=C(C(C)C)[C@H]3C/C=C(/C)[C@@H]2CC1=O`, in data set [1] (read-out: Kd), the Kd came to 1.74 µM. The IC50 in the data set with HeLa [2] and with Jurkat was above 20 µM in each case.
Turning to `C=C1CC[C@H]2/C(C)=C\C[C@@H]3[C@H](C(C)C)CC(=O)[C@@]3(C)C[C@@H]12`, the Kd in data set [1] (read-out: Kd) was found to be 0.401 µM. Moreover, the IC50 in the data set with HeLa [2] and in the data set on Jurkat was above 20 µM each time.
For `C=C1CC[C@@H]2[C@H]1C[C@]1(C)CC[C@@H](C(C)C)[C@H]1C[C@H]1O[C@@]21C`, the Kd in [1] (read-out: Kd) worked out at 0.13 µM. Moreover, the 50% inhibitory concentration (IC50) in the data set with HeLa [2] and in the data set on Jurkat was above 20 µM throughout.
For the compound `C/C1=C/C[C@@H]2[C@H](C(C)C)CC[C@@]2(C)CC23OC2(C)CC[C@@H]13` (stereo partly specified), the Kd entry in data set [1] was “Not Active”. In addition, the IC50 with HeLa [2] and in the data set on Jurkat was above 20 µM throughout.
Turning to `CC1=C2C[C@]3(C)C(=O)C=C(C(C)C)C3CC(O)/C(C)=C\2CC1=O` (stereo partly specified), the dissociation constant Kd entry in [1] was “Not Active”. For the same compound, the IC50 in the data set with HeLa [2] and with Jurkat was above 20 µM throughout.
As for `CC1=C2C[C@]3(C)CC[C@@H](C(C)C)[C@H]3C/C=C(/C)[C@@H]2CC1=O`, in data set [1] (read-out: Kd), the Kd was 0.028 µM. In addition, the 50% inhibitory concentration (IC50) with HeLa [2] and in the data set with Jurkat was above 20 µM throughout.
As to `CC1=C2C[C@]3(C)C(=O)C[C@@H](C(C)C)[C@H]3C[C@H]3O[C@@]3(C)[C@@H]2CC1=O`, in data set [1], the Kd entry is on record as “Not Active”. In addition, the IC50 with HeLa [2] and in the data set on Jurkat was above 20 µM throughout.
Turning to `CC1=C2C[C@@]3(C)O[C@@](C)([C@@H]2CC1=O)[C@H]1CC(=O)[C@@](C(C)C)(CC3=O)O1`, the dissociation constant (Kd) in [1] (read-out: Kd) turned out to be 0.12 µM. In addition, the IC50 in the data set on HeLa [2] and in the data set on Jurkat was above 20 µM throughout.
Turning to `CC1=C2C[C@]3(C)C(=O)C=C(C(C)C)[C@H]3C[C@H]3O[C@@]3(C)[C@@H]2CC1=O`, the Kd entry in [1] is “Not Active”. The IC50 in the data set on HeLa [2] and in the data set with Jurkat was above 20 µM in each case.
With `CC1=CCC23OC4(C[C@]2(C)C(=O)C=C3C(C)C)[C@H](C)C(=O)C[C@@H]14` (stereo partly specified), in data set [1] (read-out: Kd), the Kd was determined as 0.217 µM. The IC50 in the data set with HeLa [2] and in the data set with Jurkat was above 20 µM in each case.

The values above are taken from ChEMBL document CHEMBL4422696, “Fusicoccane Diterpenes from Hypoestes forsskaolii as Heat Shock Protein 90 (Hsp90) Modulators” (J Nat Prod, 2019).
